Source: ChEMBL document CHEMBL5244263, “Studies on fragment-based design of allosteric inhibitors of human factor XIa” (Bioorg Med Chem, 2020)
Active and inactive are the calls of the source. The calls are words filed in the database; no cut-off is given here.

How the values were obtained:
[1] = target: T1, Coagulation factor XI (Homo sapiens, UniProt P03951); assay: Inhibition of human FXIa using S-2366 as chromogenic substrate preincubated with enzyme for 10 mins followed by substrate addition by spectrophotometric analysis
[2] = target: T1, Coagulation factor XI; assay: Inhibition of human FXIa using S-2366 as chromogenic substrate preincubated with enzyme for 10 mins followed by substrate addition by spectrophotometric analysis relative to control; design: concentration or dose not given beside the values
Procedure, shortened: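 hFXIa (0.765 nM final) preincubated with inhibitor or reference solution for 10 min at 37 °C in pH 7.4 buffer (50 mM Tris-HCl, 150 mM NaCl, 0.1% PEG8000, 0.02% Tween80). S-2366 (345 μM final) then added, and residual activity read on a microplate reader.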

[3] = target: Prothrombin (Homo sapiens) (UniProt P00734); assay: Inhibition of human thrombin at 500 uM by chromogenic substrate hydrolysis assay
[4] = target: T2, Coagulation factor VII (Homo sapiens) (UniProt P08709); assay: Inhibition of FVIIa (unknown origin) at 500 uM by chromogenic substrate hydrolysis assay
T2 sequence (whole entry): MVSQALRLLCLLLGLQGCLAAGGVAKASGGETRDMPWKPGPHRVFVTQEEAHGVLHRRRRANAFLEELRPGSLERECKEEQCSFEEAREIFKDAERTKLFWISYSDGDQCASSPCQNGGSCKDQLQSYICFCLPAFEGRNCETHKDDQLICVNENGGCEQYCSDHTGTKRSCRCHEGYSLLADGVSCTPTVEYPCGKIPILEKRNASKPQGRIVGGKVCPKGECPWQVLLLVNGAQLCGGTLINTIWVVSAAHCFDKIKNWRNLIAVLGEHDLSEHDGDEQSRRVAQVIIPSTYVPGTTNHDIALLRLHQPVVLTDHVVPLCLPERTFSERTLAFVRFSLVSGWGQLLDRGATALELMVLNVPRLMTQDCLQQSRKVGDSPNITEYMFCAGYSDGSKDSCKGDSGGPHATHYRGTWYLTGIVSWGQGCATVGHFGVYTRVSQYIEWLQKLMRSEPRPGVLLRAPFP

[5] = target: Coagulation factor IX (Homo sapiens) (UniProt P00740); assay: Inhibition of human FIXa at 500 uM by chromogenic substrate hydrolysis assay
[6] = target: Plasma kallikrein (Homo sapiens) (UniProt P03952); assay: Inhibition of Kallikrein in human plasma at 500 uM by chromogenic substrate hydrolysis assay; type: cell-free
[7] = target: Chymotrypsinogen A (Bos taurus) (UniProt P00766); assay: Inhibition of bovine alpha-chymotrypsin at 500 uM by chromogenic substrate hydrolysis assay
[8] = organism: Homo sapiens; assay: Selectivity for inhibition of human FXIa over human thrombin
[9] = organism: Homo sapiens; assay: Selectivity for inhibition of human FXIa over FVIIa (unknown origin)
[10] = organism: Homo sapiens; assay: Selectivity for inhibition of human FXIa over human FIXa
[11] = organism: Homo sapiens; assay: Selectivity for inhibition of human FXIa over human FXa
[12] = organism: Homo sapiens; assay: Selectivity for inhibition of human FXIa over Kallikrein in human plasma; type: cell-free
[13] = Selectivity for inhibition of human FXIa over bovine trypsin
[14] = Selectivity for inhibition of human FXIa over bovine alpha-chymotrypsin
[15] = target: Coagulation factor X (Homo sapiens) (UniProt P00742); assay: Inhibition of human FXa using methoxycarbonyl-D-cyclohexylglycyl-Gly-Arg-p-nitroanilide as substrate at >200 uM by chromogenic substrate hydrolysis assay
[16] = organism: Bos taurus; assay: Inhibition of bovine trypsin using S-2222 as chromogenic substrate at >200 uM by chromogenic substrate hydrolysis assay
[17] = target: Coagulation factor X (Homo sapiens) (UniProt P00742); assay: Inhibition of human FXa using methoxycarbonyl-D-cyclohexylglycyl-Gly-Arg-p-nitroanilide as substrate at 500 uM by chromogenic substrate hydrolysis assay
[18] = organism: Bos taurus; assay: Inhibition of bovine trypsin using S-2222 as chromogenic substrate at 500 uM by chromogenic substrate hydrolysis assay

Sequence of Plasma kallikrein (Homo sapiens) (P03952 20-390 limits assumed): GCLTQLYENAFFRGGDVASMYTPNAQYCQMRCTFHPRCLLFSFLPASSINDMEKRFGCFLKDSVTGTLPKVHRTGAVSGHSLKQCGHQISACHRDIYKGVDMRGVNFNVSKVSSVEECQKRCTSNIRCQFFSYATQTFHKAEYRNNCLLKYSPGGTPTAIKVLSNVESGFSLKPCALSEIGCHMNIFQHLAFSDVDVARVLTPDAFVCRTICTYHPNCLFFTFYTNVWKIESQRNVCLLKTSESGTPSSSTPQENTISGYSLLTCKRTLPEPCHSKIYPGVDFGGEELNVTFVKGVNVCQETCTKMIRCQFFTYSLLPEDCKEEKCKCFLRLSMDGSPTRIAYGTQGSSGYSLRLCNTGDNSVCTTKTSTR
Sequence of Plasma kallikrein (Homo sapiens) (P03952 391-638 limits assumed): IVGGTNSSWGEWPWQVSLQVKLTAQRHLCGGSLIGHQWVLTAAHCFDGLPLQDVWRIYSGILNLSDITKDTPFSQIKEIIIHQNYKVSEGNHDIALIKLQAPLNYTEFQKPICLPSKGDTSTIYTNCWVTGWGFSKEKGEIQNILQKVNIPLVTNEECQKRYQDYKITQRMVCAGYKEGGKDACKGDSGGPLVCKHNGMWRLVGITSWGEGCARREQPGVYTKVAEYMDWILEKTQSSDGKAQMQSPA
T1 sequence (P03951 19-387 limits assumed): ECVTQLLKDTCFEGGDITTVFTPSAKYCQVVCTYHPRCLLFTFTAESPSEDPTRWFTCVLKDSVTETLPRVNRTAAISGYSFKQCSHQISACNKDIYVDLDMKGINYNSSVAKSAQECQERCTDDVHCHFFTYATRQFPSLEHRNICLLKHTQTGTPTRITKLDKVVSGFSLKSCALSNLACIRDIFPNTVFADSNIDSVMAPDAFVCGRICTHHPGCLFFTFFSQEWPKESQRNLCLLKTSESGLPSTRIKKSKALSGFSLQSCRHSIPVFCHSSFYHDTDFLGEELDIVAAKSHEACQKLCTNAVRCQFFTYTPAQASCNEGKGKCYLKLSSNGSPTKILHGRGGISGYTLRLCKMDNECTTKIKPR
T1 sequence (P03951 388-625 limits assumed): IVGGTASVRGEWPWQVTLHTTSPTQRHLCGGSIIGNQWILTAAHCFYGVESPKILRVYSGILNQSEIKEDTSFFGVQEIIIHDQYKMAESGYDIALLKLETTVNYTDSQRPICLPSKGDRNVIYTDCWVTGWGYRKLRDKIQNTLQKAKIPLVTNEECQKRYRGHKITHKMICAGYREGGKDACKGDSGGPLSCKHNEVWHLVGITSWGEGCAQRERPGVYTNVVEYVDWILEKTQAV
Sequence of Coagulation factor X (Homo sapiens) (P00742 41-179 limits assumed): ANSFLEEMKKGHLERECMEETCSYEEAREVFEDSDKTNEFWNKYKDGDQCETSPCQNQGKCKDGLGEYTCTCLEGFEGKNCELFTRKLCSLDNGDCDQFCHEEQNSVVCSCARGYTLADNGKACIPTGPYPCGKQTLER
Sequence of Coagulation factor X (Homo sapiens) (P00742 235-488 limits assumed): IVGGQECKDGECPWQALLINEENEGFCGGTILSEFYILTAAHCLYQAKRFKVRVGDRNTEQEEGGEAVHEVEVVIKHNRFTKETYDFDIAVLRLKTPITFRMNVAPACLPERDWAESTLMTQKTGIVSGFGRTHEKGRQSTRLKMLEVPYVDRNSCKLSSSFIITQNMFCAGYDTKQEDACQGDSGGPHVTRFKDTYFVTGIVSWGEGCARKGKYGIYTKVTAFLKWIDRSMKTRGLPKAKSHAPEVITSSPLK
Sequence of Coagulation factor IX (Homo sapiens) (P00740 47-191 limits assumed): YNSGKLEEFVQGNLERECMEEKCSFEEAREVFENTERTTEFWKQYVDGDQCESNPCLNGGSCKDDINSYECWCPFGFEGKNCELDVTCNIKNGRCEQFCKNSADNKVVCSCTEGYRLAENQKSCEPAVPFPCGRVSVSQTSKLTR
Sequence of Coagulation factor IX (Homo sapiens) (P00740 227-461 limits assumed): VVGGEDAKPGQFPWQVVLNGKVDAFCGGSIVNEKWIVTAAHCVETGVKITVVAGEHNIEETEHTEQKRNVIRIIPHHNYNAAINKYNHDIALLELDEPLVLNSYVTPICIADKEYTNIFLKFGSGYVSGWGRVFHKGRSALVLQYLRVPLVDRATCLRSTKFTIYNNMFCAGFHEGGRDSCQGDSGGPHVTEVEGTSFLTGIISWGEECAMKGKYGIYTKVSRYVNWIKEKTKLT

SMILES | IC50 [1] | inhibition [2] | inhibition [3] | inhibition [4] | inhibition [5] | inhibition [6] | inhibition [7] | Selectivity ratio [8] | Selectivity ratio [9] | Selectivity ratio [10] | Selectivity ratio [11] | Selectivity ratio [12] | Selectivity ratio [13] | Selectivity ratio [14] | inhibition [15] | inhibition [16] | inhibition [17] | inhibition [18]
O=c1c2ccccc2nc(-c2ccc(OS(=O)(=O)O)cc2)n1CCCCCCCCCCn1c(-c2ccc(OS(=O)(=O)O)cc2)nc2ccccc2c1=O | 16.6 µM | 95% | inactive | inactive | inactive | inactive | inactive | > 63 | > 63 | > 63 | > 25 | > 63 | > 25 | > 63 | Active | Active | – | –
O=c1c2ccccc2nc(-c2ccc(OS(=O)(=O)O)cc2)n1CCCCCCCCn1c(-c2ccc(OS(=O)(=O)O)cc2)nc2ccccc2c1=O | 20 µM | 81% | inactive | inactive | inactive | inactive | inactive | > 63 | > 63 | > 63 | > 63 | > 63 | > 63 | > 63 | – | – | inactive | inactive
O=c1c2ccccc2nc(-c2ccc(OS(=O)(=O)O)cc2)n1CCCCCCCn1c(-c2ccc(OS(=O)(=O)O)cc2)nc2ccccc2c1=O | 23 µM | 96% | inactive | inactive | inactive | inactive | inactive | > 63 | > 63 | > 63 | > 63 | > 63 | > 63 | > 63 | – | – | inactive | inactive
O=c1c2ccccc2nc(-c2cccc(OS(=O)(=O)O)c2)n1CCCCCn1c(-c2cccc(OS(=O)(=O)O)c2)nc2ccccc2c1=O | 89 µM | 96% | inactive | inactive | inactive | inactive | inactive | > 63 | > 63 | > 63 | > 63 | > 63 | > 63 | > 63 | – | – | inactive | inactive
COc1ccc2nc(-c3ccc(OS(=O)(=O)O)cc3)n(CCCCCCn3c(-c4ccc(OS(=O)(=O)O)cc4)nc4ccc(OC)cc4c3=O)c(=O)c2c1 | 35 µM | 95% | inactive | inactive | inactive | inactive | inactive | > 63 | > 63 | > 63 | > 63 | > 63 | > 63 | > 63 | – | – | inactive | inactive
O=c1c2ccccc2nc(-c2cccc(OS(=O)(=O)O)c2)n1C/C=C/Cn1c(-c2cccc(OS(=O)(=O)O)c2)nc2ccccc2c1=O | 415 µM | 96% | inactive | inactive | inactive | inactive | inactive | > 63 | > 63 | > 63 | > 63 | > 63 | > 63 | > 63 | – | – | inactive | inactive
O=c1c2ccccc2nc(-c2cccc(OS(=O)(=O)O)c2)n1Cc1cccc(Cn2c(-c3cccc(OS(=O)(=O)O)c3)nc3ccccc3c2=O)c1 | 60 µM | 92% | inactive | inactive | inactive | inactive | inactive | > 63 | > 63 | > 63 | > 63 | > 63 | > 63 | > 63 | – | – | inactive | inactive
O=c1c2ccccc2nc(-c2ccc(OS(=O)(=O)O)cc2)n1CCCCCCCCCn1cc(Cn2c(-c3ccc(OS(=O)(=O)O)cc3)nc3ccccc3c2=O)nn1 | 34 µM | 100% | inactive | inactive | inactive | inactive | inactive | > 63 | > 63 | > 63 | > 63 | > 63 | > 63 | > 63 | – | – | inactive | inactive
O=c1c2ccccc2nc(-c2cccc(OS(=O)(=O)O)c2)n1Cc1ccccc1Cn1c(-c2cccc(OS(=O)(=O)O)c2)nc2ccccc2c1=O | 94 µM | 93% | inactive | inactive | inactive | inactive | inactive | > 63 | > 63 | > 63 | > 63 | > 63 | > 63 | > 63 | – | – | inactive | inactive
O=c1c2ccccc2nc(-c2cccc(OS(=O)(=O)O)c2)n1CCOCCn1c(-c2cccc(OS(=O)(=O)O)c2)nc2ccccc2c1=O | 401 µM | 94% | inactive | inactive | inactive | inactive | inactive | > 63 | > 63 | > 63 | > 63 | > 63 | > 63 | > 63 | – | – | inactive | inactive
O=c1c2ccccc2nc(-c2cccc(OS(=O)(=O)O)c2)n1CCCCCCn1c(-c2cccc(OS(=O)(=O)O)c2)nc2ccccc2c1=O | 53 µM | 96% | inactive | inactive | inactive | inactive | inactive | > 63 | > 63 | > 63 | > 63 | > 63 | > 63 | > 63 | – | – | inactive | inactive
O=c1c2ccccc2nc(-c2ccc(OS(=O)(=O)O)cc2)n1CCCCCn1c(-c2ccc(OS(=O)(=O)O)cc2)nc2ccccc2c1=O | 49 µM | 92% | inactive | inactive | inactive | inactive | inactive | > 63 | > 63 | > 63 | > 63 | > 63 | > 63 | > 63 | – | – | inactive | inactive
